Key:
Format in all cases: functional, cell-based
[1] = tested on: HL-60; test: Cytotoxicity against human HL60/TX1000 cell line by MTS assay
How it was run: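 HL-60/TX1000 is a subline isolated in vitro by subculturing HL-60 in rising Taxol concentrations. It overexpresses MDR1 mRNA and P-glycoprotein (Western blot, anti-P-gp immunofluorescence). Cells were grown in RPMI1640 with 10% FC, penicillin, streptomycin and L-glutamine, split every third day and set at 2· 10⁵ cells/mL the day before. Compound was a 1 mM DMSO stock diluted into medium, read by MTS.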

[2] = tested on: MES-SA; test: Cytotoxicity against human MES-SA cell line by MTS assay
How it was run: (§1)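 Cells kept in RPMI1640 with 10% FC, 100 U/mL penicillin, streptomycin and […] L-glutamine. Split every third day and diluted to 2· 10⁵ cells/mL one day before testing, so exponentially growing cultures were used. Compound stock was 1 mM in DMSO, diluted straight into the medium to final concentrations. Viability was read by MTS.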

[3] = tested on: MES-SA/Dx5; test: Cytotoxicity against human MES-SA/DX5 cell line by MTS assay; how it was run: as §1
[4] = tested on: DU-145; test: Cytotoxicity against human DU145 cell line by MTS assay; how it was run: as §1
[5] = tested on: MDA-MB-435; test: Cytotoxicity against human MDA435 cell line by MTS assay; how it was run: as §1
[6] = tested on: P388; test: Cytotoxicity against murine P388 cell line by MTS assay; conditions: Mus musculus; how it was run: as §1
[7] = tested on: HL-60; test: Cytotoxicity against human HL60 cell line by MTS assay; how it was run: as §1

| SMILES | IC50 [1] | other results |
| --- | --- | --- |
| O=C(c1ncc[nH]1)c1cn(Cc2ccc(Cl)cc2)c2ccccc12 | 10000 nM | – |
| COC(=O)c1c[nH]c(C(=O)c2cn(Cc3ccc(Cl)cc3)c3ccccc23)n1 | 500 nM | – |
| CCNC(=O)c1c[nH]c(C(=O)c2cn(Cc3ccc(Cl)cc3)c3ccccc23)n1 | 5000 nM | – |
| O=C(c1nc2cc[nH]cc-2n1)c1cn(Cc2ccc(Cl)cc2)c2ccccc12 | 50 nM | IC50 [2]: 10 nM; IC50 [3]: 50 nM; IC50 [4]: 50 nM; IC50 [5]: 50 nM; IC50 [6]: 50 nM; IC50 [7]: 50 nM |
| O=C(c1nc(CO)c[nH]1)c1cn(Cc2ccc(Cl)cc2)c2ccccc12 | 5000 nM | – |
| CCC(=O)c1c[nH]c(C(=O)c2cn(Cc3ccc(Cl)cc3)c3ccccc23)n1 | 500 nM | – |
| O=C(c1nc(C(O)c2cccnc2)c[nH]1)c1cn(Cc2ccc(Cl)cc2)c2ccccc12 (stereo unspecified) | 10000 nM | – |
| O=C(O)c1c[nH]c(C(=O)c2cn(Cc3ccc(Cl)cc3)c3ccccc23)n1 | 10000 nM | – |
| Cn1c(C(=O)c2cn(Cc3ccc(Cl)cc3)c3ccccc23)nc2cnccc21 | 10000 nM | – |
| O=C(c1nc(-c2ccccn2)c[nH]1)c1cn(Cc2ccc(Cl)cc2)c2ccccc12 | 500 nM | – |
| O=C(c1nc2ccc[nH]c-2n1)c1cn(Cc2ccc(Cl)cc2)c2ccccc12 | 10000 nM | – |
| O=C(c1cccnc1)c1c[nH]c(C(=O)c2cn(Cc3ccc(Cl)cc3)c3ccccc23)n1 | 500 nM | – |
| CC(=O)O[C@H]1C(=O)[C@@]2(C)[C@H]([C@H](OC(=O)c3ccccc3)[C@]3(O)C[C@H](OC(=O)[C@H](O)[C@@H](NC(=O)c4ccccc4)c4ccccc4)C(C)=C1C3(C)C)[C@]1(OC(C)=O)CO[C@@H]1C[C@@H]2O [PACLITAXEL] | – | IC50 [2]: 5 nM; IC50 [3]: 5000 nM; IC50 [5]: 5 nM |
